The text below walks through data of PMC9464755 (Advances in Therapy, 2022).

≈ marks a conversion by molar mass, not a printed value. Where two headings read alike, the source gives them in different places.

The conditions of series [1]: cited from earlier work.
For series [2] the following is noted: cited from earlier work. The source holds these as a separate data set.
For series [3] the following is noted: healthy subjects; cited from earlier work.
A short description of series [4]: Steady-state pharmacokinetics of lazertinib with. The series is classed as in vivo, human. Conditions: for CD15, arithmetic mean: 240 mg once daily; for DNAUCss, arithmetic mean / DNCmax,ss, arithmetic mean / DNCD15, arithmetic mean: 40–320 mg once daily; for DNAUCss, arithmetic mean / DNCmax,ss, arithmetic mean: steady state. In a few lines: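 NSCLC patients dosed once daily, fasting, in 21-day cycles. AUCss and Cmax,ss came from non-compartmental analysis using actual sampling times over the dosing interval after the 22nd dose (cycle 2 day 1). CD15 is the trough before the 15th dose. Groups were compared using dose-normalized values within the dose-proportional range, plus raw values at 240 mg. Analysis was ANOVA on log-transformed values with group as fixed effect; geometric mean ratios with 90% CI.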

The test system of series [5] is cytochrome P450 (CYP) 3A4. The settings on record: in vitro study; cited from earlier work.
The conditions of series [6]: cited from earlier work. The source holds these as a separate data set.
For series [7] the following is noted: once-daily administration; cited from earlier work.
The mark [8] stands for this setting: co-administered with ranitidine (an H2RA).
Setting [9] is: co-administered with omeprazole or ranitidine.

As to `COc1cc2ncnc(Nc3ccc(F)c(Cl)c3)c2cc1OCCCN1CCOCC1` [gefitinib], in series [1] (setting [8]), the “AUC decreased to” value was 45% and the “Cmax decreased to” value is reported as 70%.

As to `COC(=O)c1ccc2c(c1)NC(=O)/C2=C(\Nc1ccc(N(C)C(=O)CN2CCN(C)CC2)cc1)c1ccccc1` [nintedanib], the “Effect of PPI or H2RA on exposure” value in series [1] is recorded as “neither PPI nor H2RA affected”. Besides, in series [2], the pH-dependent solubility profile result is “increased solubility at acidic pH < 3”.

Take `C#Cc1cccc(Nc2ncnc3cc(OCCOC)c(OCCOC)cc23)c1` [erlotinib]: in series [1] (setting [9]), the “AUC decreased by” value is 30–45% and the “Cmax decreased by” value was 50–60%.

Turning to `Cc1ccc(C(=O)Nc2ccc(CN3CCN(C)CC3)c(C(F)(F)F)c2)cc1C#Cc1cnc2cccnn12` [ponatinib], the “Effect of lansoprazole on exposure” value in series [1] is recorded as “did not have a clinically significant effect”.

On to `C=CC(=O)Nc1cc(Nc2nccc(-n3cc(CN(C)C)c(-c4ccccc4)n3)n2)c(OC)cc1N1CCOCC1` [lazertinib, Lazertinib], for which, in series [3], the “Effect of a high-fat meal on the pharmacokinetics” value was “did not significantly affect”. Besides, the “Reduction of exposure by ARAs at the steady state” value in series [4] (ARA group versus non-ARA group) was “approximately 10%”. The “Effect of co-administered ARAs on the steady state pharmacokinetics” value in series [4] (ARA group versus non-ARA group, all p values > 0.05) is “did not significantly affect”. Also, the “CD15, arithmetic mean” value in series [4] (ARA group, trough day 15 of cycle 1, n=10) is reported as 159.01 (62.4%) ng/mL; in series [4] (Non-ARA group, trough day 15 of cycle 1, n=115), 175.70 (59.4%) ng/mL. Further, the “DNAUCss, arithmetic mean” value in series [4] (ARA group, n=19) is reported as 25.51 (59.9%) h·ng/mL/mg; in series [4] (Non-ARA group, n=105), 27.61 (42.9%) h·ng/mL/mg. Also, the “DNCmax,ss, arithmetic mean” value in series [4] (ARA group, n=19) was 1.97 (50.1%) ng/mL/mg; in series [4] (Non-ARA group, n=105) it was 2.14 (44.3%) ng/mL/mg. Besides, the “DNCD15, arithmetic mean” value in series [4] (ARA group, trough day 15 of cycle 1, n=23) was 0.66 (62.1%) ng/mL/mg; in series [4] (Non-ARA group, trough day 15 of cycle 1, n=203), 0.72 (63.4%) ng/mL/mg. The Metabolizing enzyme result in series [5] is reported as “predominantly metabolized by cytochrome P450 (CYP) 3A4”. The “Solubility in aqueous media” value is recorded as “solubility decreasing” in series [6] (between pH 5.0 and 6.0); “soluble” in series [6] (pH 1.2–4.0); “practically insoluble” in series [6] (pH 7.0–8.0). In addition, in series [7], the “Time to reach steady state” value is listed as at most 15 days.

As for `O=C(c1ccc(F)c(F)c1Nc1ccc(I)cc1F)N1CC(O)([C@@H]2CCCCN2)C1` [cobimetinib], the “Effect of rabeprazole on exposure” value in series [1] (fed and fasted conditions) is reported as “did not result in a statistically significant effect”. In addition, the Fold less solubility in series [2] (pH 6.4 compared to pH 1.9) is given as 100 fold.

For `C[C@@H](Oc1cc(-c2cnn(C3CCNCC3)c2)cnc1N)c1c(Cl)ccc(F)c1Cl` [crizotinib], the “Effect of esomeprazole on pharmacokinetics” value in series [1] is “no clinically significant effect”. In addition, the Solubility is above 10000 µg/mL in series [2] (pH 1.6) and 100 µg/mL (≈ 0.222 mM) in series [2] (pH 7.7).
